ChEMBL document CHEMBL1145247, “4-Alkyl and 4,4'-dialkyl 1,2-bis(4-chlorophenyl)pyrazolidine-3,5-dione derivatives as new inhibitors of bacterial cell wall biosynthesis” (Bioorg Med Chem Lett, 2005)
Values after ≈ are worked out from the molar mass of the structure shown.

Columns and labels:
[1] = molecular target: T1, UDP-N-acetylenolpyruvoylglucosamine reductase (Staphylococcus aureus, UniProt P61431); assay: Inhibitory concentration against MurB enzyme in Staphylococcus aureus
T1 sequence (P61431 whole entry): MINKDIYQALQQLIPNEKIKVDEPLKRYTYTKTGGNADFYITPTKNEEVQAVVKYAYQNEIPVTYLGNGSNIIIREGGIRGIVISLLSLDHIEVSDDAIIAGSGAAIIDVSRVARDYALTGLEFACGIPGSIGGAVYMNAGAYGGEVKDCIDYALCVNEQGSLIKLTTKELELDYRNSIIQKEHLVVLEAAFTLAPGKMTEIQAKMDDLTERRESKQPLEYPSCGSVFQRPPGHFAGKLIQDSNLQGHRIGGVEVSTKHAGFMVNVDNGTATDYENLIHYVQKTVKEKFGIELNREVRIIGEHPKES
In short: (§1)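 Enzyme (20 nM) preincubated 20 min with inhibitor, then substrates added to final 50 µM EP-UNAG and 100 µM NADPH. Activity followed spectrophotometrically. At least six inhibitor concentrations between 1.5 and 50 µM per compound. IC50 from sigmoid Hill curve fit (0–100).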

[2] = molecular target: UDP-N-acetylglucosamine 1-carboxyvinyltransferase (Escherichia coli K-12, UniProt P0A749); assay: Inhibitory concentration against MurA enzyme in Escherichia coli
In short: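 Enzyme preincubated with inhibitor 10 min at 37 °C before substrates were added. Reaction ran 30 min at 37 °C and was stopped with malachite green reagent (0.03% malachite green, 1.4% ammonium molybdate, 1.3 N HCl) for phosphate read-out.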

[3] = molecular target: T2, UDP-N-acetylenolpyruvoylglucosamine reductase (Escherichia coli K-12, UniProt P08373); assay: Inhibitory concentration against MurB enzyme in Escherichia coli; in short: as §1
T2 sequence (P08373 whole entry): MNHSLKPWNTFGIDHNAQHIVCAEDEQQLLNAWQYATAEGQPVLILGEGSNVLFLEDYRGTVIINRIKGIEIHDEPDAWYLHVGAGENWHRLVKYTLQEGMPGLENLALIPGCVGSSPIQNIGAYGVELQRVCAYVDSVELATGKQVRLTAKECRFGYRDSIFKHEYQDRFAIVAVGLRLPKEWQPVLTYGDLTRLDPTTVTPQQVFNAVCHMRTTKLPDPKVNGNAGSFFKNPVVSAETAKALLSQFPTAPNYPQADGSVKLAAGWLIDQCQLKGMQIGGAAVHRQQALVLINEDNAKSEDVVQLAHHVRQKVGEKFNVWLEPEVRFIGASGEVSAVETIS

[4] = Minimum inhibitory concentration against cell wall biosynthesis of methicillin-susceptible Coagulase negative staphylococcus GC 646 (MSCNS); format: functional
In short: (§2)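 Broth microdilution per NCCLS M7-A3. Mueller–Hinton broth for staphylococci and enterococci, 2-fold serial dilutions of agent. Final inoculum 1–5 × 10^5 CFU/mL.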

Streptococcus pneumoniae [5] = assay: Minimum inhibitory concentration against cell wall biosynthesis of penicillin resistant Streptococcus pneumoniae GC 1894 (PRSP) in the presence of 4% bovine serum albumin; format: functional
Escherichia coli [6] = assay: Minimum inhibitory concentration against cell wall biosynthesis of Escherichia coli GC 4559; format: functional; in short: as §2
Escherichia coli [7] = assay: Minimum inhibitory concentration against cell wall biosynthesis of Escherichia coli GC 4560; format: functional
Staphylococcus aureus [8] = assay: Minimum inhibitory concentration against cell wall biosynthesis of methicillin resistant Staphylococcus aureus GC 1131; format: functional
In short: (§3)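 Broth microdilution per NCCLS M7-A3 in Mueller–Hinton broth, aerobic. Agents tested as 2-fold serial dilutions, with a final inoculum of 1–5 × 10^5 CFU/mL. Plates incubated 18–22 h at 35 °C in ambient air. MIC read as the endpoint.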

Enterococcus faecalis [9] = assay: Minimum inhibitory concentration against cell wall biosynthesis of vancomycin susceptible (ATCC) Enterococcus faecalis GC 4555; format: functional; in short: as §2
Staphylococcus aureus [10] = assay: Minimum inhibitory concentration against cell wall biosynthesis of methicillin susceptible Staphylococcus aureus GC 4543; format: functional; in short: as §3
Streptococcus pneumoniae [11] = assay: Minimum inhibitory concentration against cell wall biosynthesis of penicillin resistant Streptococcus pneumoniae GC 1894 (PRSP); format: functional
In short: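 Broth microdilution per NCCLS M7-A3, using Mueller–Hinton broth supplemented with 5% sheep blood. Agents tested as 2-fold serial dilutions, with a final inoculum of 1–5 × 10^5 CFU/mL.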

Enterococcus faecalis [12] = assay: Minimum inhibitory concentration against cell wall biosynthesis of vancomycin resistant Enterococcus faecalis GC 2242 (VRE); format: functional; in short: as §3

UDP-N-acetylglucosamine 1-carboxyvinyltransferase, sequence (P0A749 whole entry): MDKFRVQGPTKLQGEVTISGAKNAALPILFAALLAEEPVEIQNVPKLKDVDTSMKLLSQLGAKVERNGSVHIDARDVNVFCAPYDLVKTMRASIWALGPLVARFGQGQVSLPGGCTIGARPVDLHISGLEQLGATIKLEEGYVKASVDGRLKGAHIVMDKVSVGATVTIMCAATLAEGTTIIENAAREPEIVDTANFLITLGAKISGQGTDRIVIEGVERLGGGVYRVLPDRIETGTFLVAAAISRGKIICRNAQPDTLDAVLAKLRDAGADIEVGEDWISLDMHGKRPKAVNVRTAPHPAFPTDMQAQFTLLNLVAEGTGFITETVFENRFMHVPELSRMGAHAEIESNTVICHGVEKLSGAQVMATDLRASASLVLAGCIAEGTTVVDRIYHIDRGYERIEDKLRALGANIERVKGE

| Structure (SMILES) | IC50 [1] [µM] | IC50 [2] [µM] | IC50 [3] [µM] | MIC [4] [µM] | MIC (Streptococcus pneumoniae [5]) [µM] | MIC (Escherichia coli [6]) [µM] | MIC (Escherichia coli [7]) [µM] | MIC (Staphylococcus aureus [8]) [µM] | MIC (Enterococcus faecalis [9]) [µM] | MIC (Staphylococcus aureus [10]) [µM] | MIC (Streptococcus pneumoniae [11]) [µM] | MIC (Enterococcus faecalis [12]) [µM] |
| --- | --- | --- | --- | --- | --- | --- | --- | --- | --- | --- | --- | --- |
| O=C1N(c2ccc(Cl)cc2)N(c2ccc(Cl)cc2)C(=O)C1(CCCCCCc1ccccc1)CCCCCCc1ccccc1 | 8.2 | 9.9 | 7.2 | > 200 | > 200 | > 200 | > 200 | > 200 | > 200 | 200 (≈ 128 µg/mL) | 100 (≈ 64.2 µg/mL) | 200 (≈ 128 µg/mL) |
| CCN(CCC1C(=O)N(c2ccc(Cl)cc2)N(c2ccc(Cl)cc2)C1=O)Cc1ccccc1 | > 50 | > 50 | > 50 | > 200 | > 200 | > 200 | > 200 | 200 (≈ 96.5 µg/mL) | > 200 | > 200 | 100 (≈ 48.2 µg/mL) | 200 (≈ 96.5 µg/mL) |
| CC1(CCCCCCc2ccccc2)C(=O)N(c2ccc(Cl)cc2)N(c2ccc(Cl)cc2)C1=O | > 50 | > 50 | > 50 | > 200 | > 200 | > 200 | 200 (≈ 99.1 µg/mL) |  | 200 (≈ 99.1 µg/mL) | > 200 | 0.78 (≈ 0.386 µg/mL) | 100 (≈ 49.5 µg/mL) |
| CCN(CC)CCC1C(=O)N(c2ccc(Cl)cc2)N(c2ccc(Cl)cc2)C1=O |  | > 50 | > 50 | 200 (≈ 84.1 µg/mL) | > 200 | > 200 | > 200 | 100 (≈ 42 µg/mL) | 200 (≈ 84.1 µg/mL) | > 200 | 100 (≈ 42 µg/mL) | 200 (≈ 84.1 µg/mL) |
| O=C1C(Cc2cc(C(F)(F)F)cc(C(F)(F)F)c2)C(=O)N(c2ccc(Cl)cc2)N1c1ccc(Cl)cc1 |  | > 50 | 12 | 50 (≈ 27.4 µg/mL) | > 200 | 50 (≈ 27.4 µg/mL) | > 200 | 25 (≈ 13.7 µg/mL) | 50 (≈ 27.4 µg/mL) | 25 (≈ 13.7 µg/mL) | 6.25 (≈ 3.42 µg/mL) | 25 (≈ 13.7 µg/mL) |
| COc1cccc(CC2C(=O)N(c3ccc(Cl)cc3)N(c3ccc(Cl)cc3)C2=O)c1 |  | > 50 | 50 | 200 (≈ 88.3 µg/mL) | > 200 | > 200 | > 200 |  | > 200 | > 200 | 200 (≈ 88.3 µg/mL) |  |
| O=C(CCCC1C(=O)N(c2ccc(Cl)cc2)N(c2ccc(Cl)cc2)C1=O)c1ccc(F)cc1 | 11 | 32.4 | 10 | 100 (≈ 48.5 µg/mL) | > 200 | > 200 | 200 (≈ 97.1 µg/mL) | 50 (≈ 24.3 µg/mL) | 50 (≈ 24.3 µg/mL) | 50 (≈ 24.3 µg/mL) | 12.5 (≈ 6.07 µg/mL) | 50 (≈ 24.3 µg/mL) |
| O=C(CC1(CC(=O)c2ccc(F)cc2F)C(=O)N(c2ccc(Cl)cc2)N(c2ccc(Cl)cc2)C1=O)c1ccc(F)cc1F | 5.2 | 9.6 | 5.8 | 25 (≈ 15.7 µg/mL) | > 200 | > 200 | 100 (≈ 62.9 µg/mL) | 12.5 (≈ 7.87 µg/mL) | 12.5 (≈ 7.87 µg/mL) | 12.5 (≈ 7.87 µg/mL) | 3.12 (≈ 1.96 µg/mL) | 12.5 (≈ 7.87 µg/mL) |
| CCCCCCCC1C(=O)N(c2ccc(Cl)cc2)N(c2ccc(Cl)cc2)C1=O |  | > 50 | 42 | 200 (≈ 83.9 µg/mL) | > 200 | > 200 | > 200 | 100 (≈ 41.9 µg/mL) | 200 (≈ 83.9 µg/mL) | 100 (≈ 41.9 µg/mL) | 6.25 (≈ 2.62 µg/mL) | 100 (≈ 41.9 µg/mL) |
| O=C(CC1C(=O)N(c2ccc(Cl)cc2)N(c2ccc(Cl)cc2)C1=O)c1ccc(F)cc1 | 5.2 | 8.4 | 5.4 | > 200 | > 200 | > 200 | 200 (≈ 91.5 µg/mL) | 25 (≈ 11.4 µg/mL) | 50 (≈ 22.9 µg/mL) | 25 (≈ 11.4 µg/mL) | 25 (≈ 11.4 µg/mL) | 50 (≈ 22.9 µg/mL) |
| O=C1N(c2ccc(Cl)cc2)N(c2ccc(Cl)cc2)C(=O)C1(CCOCc1ccccc1)CCOCc1ccccc1 | 7.5 | 20.1 | 7.2 | 200 (≈ 118 µg/mL) | > 200 | > 200 | 200 (≈ 118 µg/mL) | 100 (≈ 59 µg/mL) | 25 (≈ 14.7 µg/mL) | 100 (≈ 59 µg/mL) | 12.5 (≈ 7.37 µg/mL) | 50 (≈ 29.5 µg/mL) |
| O=C1C(CCCc2ccccc2)C(=O)N(c2ccc(Cl)cc2)N1c1ccc(Cl)cc1 |  | 44.3 | 10 | > 200 | > 200 | > 200 | 200 (≈ 87.9 µg/mL) | 200 (≈ 87.9 µg/mL) | > 200 | 200 (≈ 87.9 µg/mL) | 25 (≈ 11 µg/mL) | 200 (≈ 87.9 µg/mL) |
| O=C1C(Cc2cccc(C(F)(F)F)c2)C(=O)N(c2ccc(Cl)cc2)N1c1ccc(Cl)cc1 |  | > 50 | 18 | > 200 | > 200 | > 200 | > 200 |  | > 200 | > 200 | 50 (≈ 24 µg/mL) |  |
| CCC(CC)CC1C(=O)N(c2ccc(Cl)cc2)N(c2ccc(Cl)cc2)C1=O |  | > 50 | 50 | 200 (≈ 81.1 µg/mL) | > 200 | > 200 | 200 (≈ 81.1 µg/mL) | 100 (≈ 40.5 µg/mL) | 200 (≈ 81.1 µg/mL) | 100 (≈ 40.5 µg/mL) | 25 (≈ 10.1 µg/mL) | 100 (≈ 40.5 µg/mL) |
| O=C1C(CCOCc2ccccc2)C(=O)N(c2ccc(Cl)cc2)N1c1ccc(Cl)cc1 | 11 | 33.4 | 11 | 200 (≈ 91.1 µg/mL) | > 200 | > 200 | 200 (≈ 91.1 µg/mL) | 100 (≈ 45.5 µg/mL) | 200 (≈ 91.1 µg/mL) | 200 (≈ 91.1 µg/mL) | 25 (≈ 11.4 µg/mL) | 100 (≈ 45.5 µg/mL) |
| O=C1C(Cc2ccccc2)C(=O)N(c2ccc(Cl)cc2)N1c1ccc(Cl)cc1 |  | > 50 | > 50 | > 200 | > 200 | > 200 | > 200 | 200 (≈ 82.3 µg/mL) | > 200 | 200 (≈ 82.3 µg/mL) | 200 (≈ 82.3 µg/mL) |  |
| O=C1C(CCc2ccccc2)C(=O)N(c2ccc(Cl)cc2)N1c1ccc(Cl)cc1 |  | > 50 | 35 | 200 (≈ 85.1 µg/mL) | > 200 | > 200 | 200 (≈ 85.1 µg/mL) | 200 (≈ 85.1 µg/mL) | > 200 | 200 (≈ 85.1 µg/mL) | 50 (≈ 21.3 µg/mL) | 200 (≈ 85.1 µg/mL) |
| O=C1C(CCSCc2ccccc2)C(=O)N(c2ccc(Cl)cc2)N1c1ccc(Cl)cc1 | 5.1 | 9.8 | 5.2 | 50 (≈ 23.6 µg/mL) | > 200 | > 200 | 200 (≈ 94.3 µg/mL) |  | 100 (≈ 47.1 µg/mL) | 25 (≈ 11.8 µg/mL) | 6.25 (≈ 2.95 µg/mL) | 50 (≈ 23.6 µg/mL) |
| CC1(CCOCc2ccccc2)C(=O)N(c2ccc(Cl)cc2)N(c2ccc(Cl)cc2)C1=O |  | > 50 | 20 | > 200 | > 200 | > 200 | > 200 | 200 (≈ 93.9 µg/mL) | > 200 | > 200 | 100 (≈ 46.9 µg/mL) |  |
| CC1(CC(=O)c2ccc(F)cc2F)C(=O)N(c2ccc(Cl)cc2)N(c2ccc(Cl)cc2)C1=O | > 50 | > 50 | 49 | > 200 | > 200 | > 200 | > 200 |  | 200 (≈ 97.9 µg/mL) | > 200 | > 200 | 100 (≈ 48.9 µg/mL) |
| O=C1C(Cc2ccccc2Cl)C(=O)N(c2ccc(Cl)cc2)N1c1ccc(Cl)cc1 | > 50 | > 50 | > 50 | > 200 | > 200 | > 200 | > 200 |  | > 200 | > 200 | 12.5 (≈ 5.57 µg/mL) |  |
| Cc1c(OCC(=O)c2ccc(F)cc2F)n(-c2ccc(Cl)cc2)n(-c2ccc(Cl)cc2)c1=O | > 50 | > 50 | > 50 | > 200 |  | > 200 | > 200 |  | > 200 |  |  |  |
